The text below walks through data of ChEMBL document CHEMBL2010700, “The discovery of aminopyrazines as novel, potent Na(v)1.7 antagonists: hit-to-lead identification and SAR” (Bioorg Med Chem Lett, 2012).

Data set [1] can be described thus: Solubility of the compound in phosphate buffered saline at pH 7.4. It counts as physicochemical.
Data set [2] is described as follows: AUC (infinity) in Sprague-Dawley rat at 2 mg/kg, po. In kind it is ADME, organism-based. As to conditions: plasma; call rule not given here. Details: dose 2 mg/kg, route oral, time infinity. The method, boiled down:
(§1)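 Male Sprague-Dawley rats given 2.0 mpk orally in 10 mL/kg of 30% hydroxypropyl-β-cyclodextrin adjusted to pH 2.2 with methanesulfonic acid.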

Data set [3] in a line: Solubility of the compound in simulated intestinal fluid. In kind it is physicochemical.
Data set [4] is described as follows: Cmax in Sprague-Dawley rat at 2 mg/kg, po. It counts as ADME, organism-based. Details: dose 2 mg/kg, route oral. As to conditions: in vivo. The method, boiled down: as §1
A short description of data set [5]: Volume of distribution at steady state in Sprague-Dawley rat at 0.5 mg/kg, iv. It counts as ADME, organism-based. Details: dose 0.5 mg/kg, route intravenous. As to conditions: in vivo, read-out: Vdss.
Data set [6] in a line: Solubility of the compound in 0.01 N HCl. It counts as physicochemical.
Data set [7] is described as follows: Oral bioavailability in Sprague-Dawley rat at 2 mg/kg. In kind it is ADME, organism-based. As to conditions: in vivo. The procedure, abridged:
as §1

For another data set, the system named is Plasma. As to the kind of experiment: Drug metabolism in rat plasma assessed as formation of mono-oxidized product at 10 uM after 3 hrs. It counts as ADME, cell-free.

Values after ≈ are worked out from the molar mass of the structure shown.

In the case of `Nc1cncc(Nc2ccc(Oc3ccc(OC(F)(F)F)cc3)cc2)n1`, the solubility (usually the dissolved amount per volume that the medium holds) in data set [1] is 1 µg/mL (≈ 2.76 µM); in data set [3], 109 µg/mL (≈ 301 µM); in data set [6] it was 7 µg/mL (≈ 19.3 µM). In data set [2], the AUC(0-inf) – broadly, total exposure, with the tail of the curve extrapolated – came to 0.76 µM·h. The Cmax (commonly the highest concentration seen after dosing) in data set [4] stood at 220 nM. In data set [5], the Vd is 2.1 L/kg. The bioavailability (as a rule, the share of a dose that reaches the circulation, judged against a reference dose that is usually intravenous) in data set [7] was 13%.
With `Nc1ncnc(Nc2ccc(Oc3ccc(Cl)cc3)cc2)n1`, the solubility is 1 µg/mL (≈ 3.19 µM) in data set [1], 7 µg/mL (≈ 22.3 µM) in data set [3] and 6 µg/mL (≈ 19.1 µM) in data set [6]. Also, the Drug metabolism entry in the data set with Plasma is on record as “Active”.
